Laboratory results as given in ChEMBL document CHEMBL1123677, “Structure-activity studies of 5-[[4-(4,5-dihydro-2-oxazolyl) phenoxy]alkyl]-3-methylisoxazoles: inhibitors of picornavirus uncoating” (J Med Chem, 1987).
Values after ≈ are worked out from the molar mass of the structure shown. Active and inactive are the calls of the source. No cut-off for these calls is given here.

Legend:
rhinovirus A2 [1] = experiment: Antirhinovirus activity was assessed and the maximum testable concentration that causes no apparent effects on the cell monolayers was determined against HRV-2 virus in vitro.; assay type: functional, human rhinovirus type 2
rhinovirus A2 [2] = experiment: Antiviral activity determined by ability to inhibit the HRV-2( human rhinovirus type -2) virus by plaque reduction assay in vitro; assay type: functional; settings: Rhinovirus A
Summary of the method: (§1)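 Plaque reduction assay against human rhinovirus type 2 (HRV-2), following an earlier reported method. The value is the MIC, the minimum inhibitory concentration.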

Human rhinovirus sp. = experiment: Mean of MIC's was determined for the five types of virus like HRV-2, HRV-1A,HRV-22,HRV-41 and HRV-50; assay type: functional
Summary of the method: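 MIC measured by plaque reduction against HRV-2 first. The value is the mean of the MICs across these five serotypes.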

[3] = test system: human rhinovirus (15-serotype panel); experiment: Antirhinovirus activity was determined by the ability to inhibit the growth of 80% of a panel of 15 human rhinovirus serotypes
rhinovirus A2 [4] = experiment: Tested for antirhinoviral activity against the rhinovirus serotype 2; assay type: functional, human rhinovirus type 2; settings: Rhinovirus A
Summary of the method: (§2)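 Selected compounds were tested across a 15-serotype rhinovirus panel: the five secondary serotypes plus 10 more. An MIC was recorded for each serotype. MIC80, the concentration inhibiting 80% of serotypes tested, was also derived from this panel.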

rhinovirus B86 = experiment: Tested for antirhinoviral activity against the rhinovirus serotype 86; assay type: functional; settings: Rhinovirus B; summary of the method: as §2
rhinovirus A67 = experiment: Tested for antirhinoviral activity against the rhinovirus serotype 67; assay type: functional; settings: Rhinovirus A; summary of the method: as §2
rhinovirus B14 = experiment: Tested for antirhinoviral activity against the rhinovirus serotype 14; assay type: functional, human rhinovirus type 14; settings: Rhinovirus B; summary of the method: as §2
rhinovirus A21 = experiment: Tested for antirhinoviral activity against the rhinovirus serotype 21; assay type: functional; settings: Rhinovirus A; summary of the method: as §2
rhinovirus A1B = experiment: Tested for antirhinoviral activity against the rhinovirus serotype 1B; assay type: functional, human rhinovirus type 1b; settings: Rhinovirus A; summary of the method: as §2
Human rhinovirus 1A = experiment: Tested for antirhinoviral activity against the rhinovirus serotype 1A; assay type: functional; summary of the method: as §2
rhinovirus A89 = experiment: Tested for antirhinoviral activity against the rhinovirus serotype 89; assay type: functional, human rhinovirus type 89; settings: Rhinovirus A; summary of the method: as §2
rhinovirus A22 = experiment: Tested for antirhinoviral activity against the rhinovirus serotype 22; assay type: functional; settings: Rhinovirus A; summary of the method: as §2
rhinovirus A15 = experiment: Tested for antirhinoviral activity against the rhinovirus serotype 15; assay type: functional; settings: Rhinovirus A; summary of the method: as §2
rhinovirus A41 = experiment: Tested for antirhinoviral activity against the rhinovirus serotype 41; assay type: functional; settings: Rhinovirus A; summary of the method: as §2
rhinovirus A50 = experiment: Tested for antirhinoviral activity against the rhinovirus serotype 50; assay type: functional; settings: Rhinovirus A; summary of the method: as §2
rhinovirus B6 = experiment: Tested for antirhinoviral activity against the rhinovirus serotype 6; assay type: functional; settings: Rhinovirus B; summary of the method: as §2
rhinovirus A30 = experiment: Tested for antirhinoviral activity against the rhinovirus serotype 30; assay type: functional; settings: Rhinovirus A; summary of the method: as §2
rhinovirus A25 [5] = experiment: Tested for antirhinoviral activity against the rhinovirus serotype 25; assay type: functional; settings: Rhinovirus A; summary of the method: as §2
rhinovirus A2 [6] = experiment: Antirhinovirus activity was determined by the ability to inhibit the HRV-2( human rhinovirus type -2) virus by plaque reduction assay in vitro; IA is inactive; assay type: functional, organism-based; summary of the method: as §1
[7] = Partition coefficient (logP); assay type: physicochemical; settings: octanol/water
rhinovirus A25 [8] = experiment: Tested for antirhinoviral activity against the rhinovirus serotype 25; IA is inactive; assay type: functional, organism-based; summary of the method: as §2
rhinovirus A2 [9] = experiment: Antirhinovirus activity was determined by the ability to inhibit the HRV-2 (human rhinovirus type -2) virus by plaque reduction assay in vitro; assay type: functional; settings: Rhinovirus A; summary of the method: as §1

Row | MIC (rhinovirus A2 [2]) | MIC (Human rhinovirus sp.) | MIC80 [3] | MIC (rhinovirus A2 [4]) | MIC (rhinovirus B86) | MIC (rhinovirus A67) | MIC (rhinovirus B14) | MIC (rhinovirus A21) | MIC (rhinovirus A1B) | MIC (Human rhinovirus 1A) | MIC (rhinovirus A89) | MIC (rhinovirus A22) | MIC (rhinovirus A15) | MIC (rhinovirus A41) | MIC (rhinovirus A50) | MIC (rhinovirus B6) | MIC (rhinovirus A30) | MIC (rhinovirus A25 [5]) | logP [7] | Structure (SMILES) | MTL (rhinovirus A2 [1]) | other results
1 | 7.1 µM (≈ 2.45 µg/mL) | – | – | – | – | – | – | – | – | – | – | – | – | – | – | – | – | – | – | Cc1cc(CCCCCOc2ccc(C3=NCCO3)cc2CO)on1 | 9 µM | –
2 | 0.2 µM (≈ 0.0715 µg/mL) | > 17 µM | – | – | – | – | – | – | – | – | – | – | – | – | – | – | – | – | – | Cc1cc(CCCCCOc2ccc(C3=NCCO3)cc2N(C)C)on1 | 17 µM | –
3 | 0.4 µM (≈ 0.133 µg/mL) | > 9.3 µM | – | – | – | – | – | – | – | – | – | – | – | – | – | – | – | – | – | Cc1cc(CCCCCOc2ccc(C3=NCCO3)cc2F)on1 | 9.3 µM | –
4 | 0.1 µM (≈ 0.0377 µg/mL) | 2.3 µM (≈ 0.867 µg/mL) | 2.8 µM (≈ 1.06 µg/mL) | – | – | – | – | – | – | – | – | – | – | – | – | – | – | – | – | Cc1cc(CCCCCCCOc2ccc(C3=NCCO3)cc2Cl)on1 | 17 µM | –
5 | 0.06 µM (≈ 0.0209 µg/mL) | 1 µM (≈ 0.349 µg/mL) | 1 µM (≈ 0.349 µg/mL) | 0.06 µM (≈ 0.0209 µg/mL) | 0.9 µM (≈ 0.314 µg/mL) | 0.23 µM (≈ 0.0802 µg/mL) | 2.4 µM (≈ 0.837 µg/mL) | 0.07 µM (≈ 0.0244 µg/mL) | 0.2 µM (≈ 0.0698 µg/mL) | 1 µM (≈ 0.349 µg/mL) | 0.03 µM (≈ 0.0105 µg/mL) | 0.1 µM (≈ 0.0349 µg/mL) | 0.2 µM (≈ 0.0698 µg/mL) | 3.5 µM (≈ 1.22 µg/mL) | 0.2 µM (≈ 0.0698 µg/mL) | 0.6 µM (≈ 0.209 µg/mL) | 0.07 µM (≈ 0.0244 µg/mL) | 2.4 µM (≈ 0.837 µg/mL) | – | Cc1cc(CCCCCOc2ccc(C3=NCCO3)cc2Cl)on1 | 8.9 µM | –
6 | – | – | – | – | – | – | – | – | – | – | – | – | – | – | – | – | – | – | – | Cc1cc(CCCCCOc2ccc(C3=NCCO3)cc2C(C)(C)C)on1 | 8.4 µM | MIC (rhinovirus A2 [6]): inactive
7 | 0.03 µM (≈ 0.0115 µg/mL) | 0.4 µM (≈ 0.153 µg/mL) | 1.1 µM (≈ 0.421 µg/mL) | 0.03 µM (≈ 0.0115 µg/mL) | 0.03 µM (≈ 0.0115 µg/mL) | 0.2 µM (≈ 0.0765 µg/mL) | 3 µM (≈ 1.15 µg/mL) | 0.03 µM (≈ 0.0115 µg/mL) | 0.04 µM (≈ 0.0153 µg/mL) | 0.4 µM (≈ 0.153 µg/mL) | 0.2 µM (≈ 0.0765 µg/mL) | 0.07 µM (≈ 0.0268 µg/mL) | 0.2 µM (≈ 0.0765 µg/mL) | 0.2 µM (≈ 0.0765 µg/mL) | 1.1 µM (≈ 0.421 µg/mL) | 1.8 µM (≈ 0.688 µg/mL) | 0.3 µM (≈ 0.115 µg/mL) | 0.2 µM (≈ 0.0765 µg/mL) | 4.38 | Cc1cc(CCCCCOc2ccc(C3=NCCO3)cc2C(F)(F)F)on1 | 3.4 µM | –
8 | 0.3 µM (≈ 0.103 µg/mL) | 4.5 µM (≈ 1.55 µg/mL) | 1.9 µM (≈ 0.654 µg/mL) | 0.3 µM (≈ 0.103 µg/mL) | 1.9 µM (≈ 0.654 µg/mL) | 1 µM (≈ 0.344 µg/mL) | 1.7 µM (≈ 0.585 µg/mL) | 0.2 µM (≈ 0.0689 µg/mL) | 1.8 µM (≈ 0.62 µg/mL) | 6.7 µM (≈ 2.31 µg/mL) | 0.7 µM (≈ 0.241 µg/mL) | 0.8 µM (≈ 0.276 µg/mL) | 0.6 µM (≈ 0.207 µg/mL) | 14 µM (≈ 4.82 µg/mL) | 0.4 µM (≈ 0.138 µg/mL) | 1 µM (≈ 0.344 µg/mL) | 0.2 µM (≈ 0.0689 µg/mL) | – | 3.44 | COc1cc(C2=NCCO2)ccc1OCCCCCc1cc(C)no1 | 37 µM | IA (rhinovirus A25 [8]): inactive
9 | 3.5 µM (≈ 1.2 µg/mL) | > 18 µM | – | – | – | – | – | – | – | – | – | – | – | – | – | – | – | – | – | Cc1cc(CCCCCCCOc2ccc(C3=NCCO3)cc2)on1 [DISOXARIL] | 18 µM | –
10 | 0.06 µM (≈ 0.0218 µg/mL) | 1.4 µM (≈ 0.508 µg/mL) | 1.2 µM (≈ 0.435 µg/mL) | – | – | – | – | – | – | – | – | – | – | – | – | – | – | – | – | Cc1cc(CCCCCCOc2ccc(C3=NCCO3)cc2Cl)on1 | 8.5 µM | –
11 | – | 0.4 µM (≈ 0.157 µg/mL) | 1.4 µM (≈ 0.551 µg/mL) | 0.05 µM (≈ 0.0197 µg/mL) | 1.4 µM (≈ 0.551 µg/mL) | 0.2 µM (≈ 0.0787 µg/mL) | 2 µM (≈ 0.787 µg/mL) | 0.01 µM (≈ 0.00393 µg/mL) | 0.1 µM (≈ 0.0393 µg/mL) | 0.5 µM (≈ 0.197 µg/mL) | 0.02 µM (≈ 0.00787 µg/mL) | 0.05 µM (≈ 0.0197 µg/mL) | 0.2 µM (≈ 0.0787 µg/mL) | 1.4 µM (≈ 0.551 µg/mL) | 0.1 µM (≈ 0.0393 µg/mL) | 1.1 µM (≈ 0.433 µg/mL) | 0.08 µM (≈ 0.0315 µg/mL) | 1.8 µM (≈ 0.708 µg/mL) | 4.42 | Cc1cc(CCCCCOc2ccc(C3=NCCO3)cc2Br)on1 | 7.9 µM | MIC (rhinovirus A2 [9]): 0.04 µM (≈ 0.0157 µg/mL)
12 | 0.2 µM (≈ 0.0681 µg/mL) | 0.8 µM (≈ 0.272 µg/mL) | 1.6 µM (≈ 0.545 µg/mL) | 0.2 µM (≈ 0.0681 µg/mL) | 1.6 µM (≈ 0.545 µg/mL) | 0.4 µM (≈ 0.136 µg/mL) | 1.7 µM (≈ 0.579 µg/mL) | 0.09 µM (≈ 0.0306 µg/mL) | 0.3 µM (≈ 0.102 µg/mL) | 1.2 µM (≈ 0.409 µg/mL) | 0.1 µM (≈ 0.034 µg/mL) | 0.5 µM (≈ 0.17 µg/mL) | 0.7 µM (≈ 0.238 µg/mL) | 1.3 µM (≈ 0.443 µg/mL) | 1.2 µM (≈ 0.409 µg/mL) | 2.4 µM (≈ 0.817 µg/mL) | 0.1 µM (≈ 0.034 µg/mL) | 1.7 µM (≈ 0.579 µg/mL) | 4.65 | C=Cc1cc(C2=NCCO2)ccc1OCCCCCc1cc(C)no1 | 18 µM | –
